{"source": "paper PMC11162967", "about": "(International Journal of Nanomedicine, 2024)", "key": {"Saturated solubility": {"assay": "Saturated solubility", "type": "physicochemical", "conditions": "ultrapure water", "procedure,_shortened": "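Excess test material added to 5 mL ultrapure water, shaken 24 h at 37°C. Undissolved drug removed by centrifugation (12,000 rpm, 30 min) and 0.22 μm filtration. Filtrate concentration measured by HPLC. n=3, mean ± SD.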"}, "Caco-2 cells [1]": {"tested_on": "Caco-2 cells", "assay": "Cellular uptake mechanisms with endocytosis inhibitors", "type": "in vitro ADME", "procedure,_shortened": "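Caco-2 cells seeded at 2.5×10^4 per well, cultured 14 days. Then rinsed and given test compound at 30 μM luteolin, 4 h at 37°C. Washed, lysed by ultrasonication, luteolin by HPLC normalised to BCA protein. Compared with uninhibited control.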"}, "In vitro dissolution": {"assay": "In vitro dissolution", "type": "physicochemical", "conditions": "37°C"}, "Caco-2 cells [2]": {"tested_on": "Caco-2 cells", "assay": "Cellular uptake in Caco-2 cell monolayer", "type": "in vitro ADME", "conditions": "Caco-2, 30 μM luteolin, 37°C, 4 h"}, "Caco-2 cells [3]": {"tested_on": "Caco-2 cells", "assay": "Cytotoxicity study on Caco-2 cells", "type": "cell-based", "conditions": "under the experimental conditions (Figure S4)"}, "HUA model mice": {"tested_on": "HUA model mice", "assay": "Anti-hyperuricemia study in HUA mice model", "type": "in vivo, ICR mice", "conditions": "oral 30 mg/kg luteolin for 2 weeks, compared with HUA group", "procedure,_shortened": "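Male ICR mice, n=8 per group. Hyperuricemia induced by daily intraperitoneal potassium oxonate 300 mg/kg plus hypoxanthine 300 mg/kg in normal saline for seven consecutive days. Test compound given by gavage in normal saline at 30 mg/kg luteolin-equivalent for 2 weeks, including 1-week pretreatment. Vehicle and febuxostat 10 mg/kg (oral, one week) controls. Serum uric acid measured by commercial kit at end; one-way ANOVA.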"}}, "data": [{"smiles": "O=c1cc(-c2ccc(O)c(O)c2)oc2cc(O)cc(O)c12", "note": "[LUT, Luteolin]", "values": [{"measurement": "solubility at 24 h", "setting": "Saturated solubility", "value": "0.94 ± 0.07", "unit": "µg/mL"}, {"measurement": "effect of chlorpromazine, indomethacin, or colchicine on cellular uptake", "setting": "Caco-2 cells [1]; Caco-2 pretreated with inhibitor 1 h", "value": "no significant change"}, {"measurement": "effect of sodium azide on cellular uptake", "setting": "Caco-2 cells [1]; Caco-2 pretreated with sodium azide 650 μg/mL 1 h", "value": "significantly reduced"}, {"measurement": "drug dissolved (cumulative dissolution)", "setting": "In vitro dissolution; SGF pH 1.2 with 0.5% Tween 80, within 3 min", "value": 25.78, "unit": "%"}, {"measurement": "drug dissolved (cumulative dissolution)", "setting": "In vitro dissolution; SIF pH 6.8 with 0.5% Tween 80, within 3 min", "value": 48.47, "unit": "%"}, {"measurement": "cellular uptake", "setting": "Caco-2 cells [2]", "value": "25.89 ± 4.94 μg luteolin/mg cellular protein"}, {"measurement": "viability of Caco-2 cells", "setting": "Caco-2 cells [3]", "value": "did not affect the viability"}, {"measurement": "serum UA level reduction", "setting": "HUA model mice", "value": 51.67, "unit": "%"}]}]}
